Test results as given in ChEMBL document CHEMBL4007411, “Design, Synthesis, and Biological Evaluation of Coupled Bioactive Scaffolds as Potential Anticancer Agents for Dual Targeting of Dihydrofolate Reductase and Thioredoxin Reductase” (J Med Chem, 2017).
Active and inactive are the calls of the source. No cut-off for these calls is given here.

Experiments:
[1] = biological target: T1, Thioredoxin reductase 1, cytoplasmic (Rattus norvegicus, UniProt O89049); assay: Inhibition of […] thioredoxin reductase after 30 mins by DTNB reduction assay; details: read-out: IC50
T1 sequence (O89049 whole entry): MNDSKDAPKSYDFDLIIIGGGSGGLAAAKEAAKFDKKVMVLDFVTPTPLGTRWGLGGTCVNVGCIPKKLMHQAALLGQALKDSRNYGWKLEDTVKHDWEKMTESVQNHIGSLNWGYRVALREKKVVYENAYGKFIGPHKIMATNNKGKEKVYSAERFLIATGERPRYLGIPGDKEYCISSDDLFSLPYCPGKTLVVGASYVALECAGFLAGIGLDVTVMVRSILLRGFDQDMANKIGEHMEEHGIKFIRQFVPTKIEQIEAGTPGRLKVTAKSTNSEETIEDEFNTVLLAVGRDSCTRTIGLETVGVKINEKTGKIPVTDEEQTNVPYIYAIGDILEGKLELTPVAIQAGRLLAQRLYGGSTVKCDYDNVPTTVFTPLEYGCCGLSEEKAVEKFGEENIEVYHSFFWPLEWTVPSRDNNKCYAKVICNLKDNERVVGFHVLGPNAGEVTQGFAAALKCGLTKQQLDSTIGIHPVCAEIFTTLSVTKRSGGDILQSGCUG
How it was run: (§1)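 Rat liver TrxR at 2.1 units/ml preincubated with a range of test concentrations and 200 µM NADPH in 50 mM Tris-HCl, 1 mM EDTA, pH 7.5, at room temperature for 30 or 60 min. Equal volume of buffer with 5 mM DTNB and 200 µM NADPH then added. A412 followed over 2 min. Activity as % of vehicle Vmax; IC50 from log concentration plot.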

[2] = biological target: T1, Thioredoxin reductase 1, cytoplasmic; assay: Inhibition of […] thioredoxin reductase after 60 mins by DTNB reduction assay; details: read-out: IC50; how it was run: as §1
[3] = biological target: T2, Thioredoxin reductase 1, cytoplasmic (Homo sapiens) (UniProt Q16881); assay: Inhibition of thioredoxin reductase in human HCT116 cell lysate using thioredoxin as substrate at 40 to 70 uM after 16 hrs by end point insulin assay method
T2 sequence (whole entry): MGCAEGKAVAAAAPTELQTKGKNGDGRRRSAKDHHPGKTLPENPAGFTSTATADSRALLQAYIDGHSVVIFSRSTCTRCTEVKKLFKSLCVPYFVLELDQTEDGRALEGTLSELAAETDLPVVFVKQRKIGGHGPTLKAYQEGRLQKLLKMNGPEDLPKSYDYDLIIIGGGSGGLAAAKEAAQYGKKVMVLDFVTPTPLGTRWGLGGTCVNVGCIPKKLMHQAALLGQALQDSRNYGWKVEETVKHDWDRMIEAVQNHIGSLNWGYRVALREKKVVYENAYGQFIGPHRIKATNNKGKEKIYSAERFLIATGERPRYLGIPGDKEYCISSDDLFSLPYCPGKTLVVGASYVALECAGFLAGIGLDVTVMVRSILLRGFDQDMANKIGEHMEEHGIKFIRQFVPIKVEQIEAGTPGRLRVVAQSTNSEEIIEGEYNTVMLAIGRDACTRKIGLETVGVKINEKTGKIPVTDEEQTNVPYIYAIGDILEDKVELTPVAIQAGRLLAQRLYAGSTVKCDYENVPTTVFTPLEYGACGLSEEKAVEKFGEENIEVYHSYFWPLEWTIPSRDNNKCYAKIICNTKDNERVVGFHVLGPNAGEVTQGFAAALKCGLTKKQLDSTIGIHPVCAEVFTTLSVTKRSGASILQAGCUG
How it was run: (§2)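 HCT116 cells treated 16 h at 0.001 to 1 µM or 40 to 70 µM, then lysed. Stopped with 1 mM DTNB and 240 µM NADPH in 6 M guanidine HCl and Tris pH 8.0, read at A412. Given as % of DMSO-treated cells. Mean of three experiments.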

[4] = biological target: T3, Dihydrofolate reductase (Homo sapiens) (UniProt P00374); details: 0.0001 to 1 uM
T3 sequence (whole entry): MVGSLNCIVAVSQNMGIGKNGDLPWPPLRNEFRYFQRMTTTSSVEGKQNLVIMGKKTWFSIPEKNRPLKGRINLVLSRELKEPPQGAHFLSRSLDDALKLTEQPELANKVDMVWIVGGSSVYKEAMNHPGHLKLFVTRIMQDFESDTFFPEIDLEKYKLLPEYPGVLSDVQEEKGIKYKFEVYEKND

[5] = biological target: T2, Thioredoxin reductase 1, cytoplasmic (Homo sapiens); assay: Inhibition of thioredoxin reductase in human HCT116 cell lysate using thioredoxin as substrate at 0.001 to 1 uM after 16 hrs by end point insulin assay method
Dihydrofolate reductase = biological target: T4, Dihydrofolate reductase (Homo sapiens, UniProt P00374); assay: Inhibition of recombinant human DHFR assessed as reduction in conversion of DHF to THF measured every 30 secs for 6 mins by UV-Vis spectrophotometric method
T4 sequence (P00374 whole entry): T3 sequence (whole entry)

HCT-116 [6] = assay: Antiproliferative activity against human HCT116 cells after 72 hrs by MTT assay; type: functional; details: HCT-116, 72 h
How it was run: (§3)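 Cells kept in RPMI 1640 with 10% FBS, penicillin and streptomycin at 37°C and 5% CO2. Seeded at 1.0 x 10^4/well and left to adhere overnight. Serial dilutions made in medium from DMSO stocks. MTT at 400 µg/ml final for 4 h, read at T0 and after 72 h. Formazan dissolved in DMSO:glycine pH 10.5, A550. GI50 and LC50 interpolated from absorbance versus log concentration.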

MCF7 = assay: Antiproliferative activity against human MCF7 cells after 72 hrs by MTT assay; type: functional; details: MCF7, 72 h; how it was run: as §3
[7] = biological target: T3, Dihydrofolate reductase (Homo sapiens); assay: Inhibition of DHFR in human HCT116 cell lysate assessed as reduction in conversion of DHF to THF after 16 hrs
How it was run: (§4)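 HCT116 cells treated 16 h at 0.001 to 1 µM or 40 to 70 µM, then lysed. 400 µg lysate protein in PBS with 50 µM DHF and 200 µM NADPH, with matching controls containing 1 µM methotrexate. A340 decrease followed over 15 min at room temperature. MTX-sensitive rate given as % of DMSO-treated cells. Mean of three independent experiments.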

[8] = biological target: T3, Dihydrofolate reductase (Homo sapiens); assay: Inhibition of DHFR in human HCT116 cell lysate assessed as reduction in conversion of DHF to THF at 40 to 70 uM after 16 hrs; how it was run: as §4
HCT-116 [9] = assay: Upregulation of DHFR protein levels in human HCT116 cell lysate at 40 to 70 uM after 16 hrs by Western blot analysis; type: functional, cell-based
How it was run: (§5)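 HCT116 plated at 1.5 x 10^6 per 100 mm plate, grown 48 h, then treated 16 h at 40 to 70 µM. Adherent and floating cells pooled and lysed in Triton X-100 buffer with protease inhibitors. Lysates cleared and protein measured by Bradford. Equal protein run on SDS-PAGE and blotted. DHFR or TrxR detected by ECL, β-actin antibody also used. Three independent experiments.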

[10] = biological target: T2, Thioredoxin reductase 1, cytoplasmic (Homo sapiens); assay: Inhibition of thioredoxin reductase in human HCT116 cell lysate using thioredoxin as substrate after 16 hrs by end point insulin assay method; how it was run: as §2
HCT-116 [11] = assay: Effect on thioredoxin reductase protein levels in human HCT116 cell lysate at 40 to 70 uM after 16 hrs by Western blot analysis; type: cell-based; details: hct-116, 16 h; how it was run: as §5

| SMILES | IC50 [1] [µM] | IC50 [2] [µM] | inhibition [3] | inhibition [4] | inhibition [5] | IC50 (Dihydrofolate reductase) [µM] | GI50 (HCT-116 [6]) [µM] | CC50 (HCT-116 [6]; read-out: LC50 (the source's name)) [µM] | GI50 (MCF7) [µM] | LC50 (concentration killing 50% of cells present at T0) (MCF7) [µM] | inhibition [7] | inhibition [8] | Activity (HCT-116 [9]) | inhibition [10] | Activity (HCT-116 [11]) |
| --- | --- | --- | --- | --- | --- | --- | --- | --- | --- | --- | --- | --- | --- | --- | --- |
| O=C(/C=C/c1ccccc1)c1ccccc1 [CHALCONE] | 46.4 | 26.7 | Active | inactive | inactive | – | – | – | – | – | – | – | – | – | – |
| Cl.NC1=NC2(CCCC2)N(OCCCCOc2cccc(C(=O)/C=C/c3ccccc3)c2)C(N)=N1 | 9.2 | 5.9 | – | – | inactive | 0.0026 | 0.116 | 13.5 | 0.127 | 9.7 | Dose-dependent effect | Active | Active | Dose-dependent effect | Non-Toxic |
